Screens as filed in PubChem BioAssay.
Hits are enriched below; roughly 1.8% of the tested compounds scored in any of these assays.
Jurkat NFkB inh – inhibitors of induced NF-kB luciferase reporter, primary screen, TCR NF-kB activation inhibitor project, cell-based, luminescence, uHTS; Jurkat, PMA/ionomycin-induced NF-kB luciferase reporter; inhibition, % at 4 µM; 330,000 tested, 0.53% active; AID 435003, 2010; in the data active = inhibition above about 50%
UPR CHOP act – activators of apoptotic CHOP UPR arm, primary screen, cell-based, CHO-CHOP luciferase reporter, luminescence, uHTS; 330,000 tested, 0.34% active; activation, % at 10 µM; AID 449763, 2010; UPR activation; percent of tunicamycin response over DMSO baseline;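 active = at 10 µM dose, activation of 40% or more, normalized to positive control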;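 note: 100% = tunicamycin at 10 µg/mL and 0% = DMSO alone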
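Assay system: CHO-CHOP cells, stable luciferase reporter of PERK-eIF2a-CHOP signalling / Buffer or medium: F12 plus 10% serum / Compound dosing: one dose, 10 µM in 0.5% DMSO / Times: 6 h compound treatment, 37 °C / Technique: luciferase luminescence / Read-out: % reporter activation, DMSO baseline versus tunicamycin full activation / Benchmarks: tunicamycin and DMSO controls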
697 NFkB inh – inhibitors of PMA/ionomycin-induced NF-kB reporter, 697 cells, primary screen, B-cell NF-kB inhibitor project, cell-based, luminescence, uHTS; 697 B-cell NF-kB luciferase reporter, 16 h; inhibition, % at 4 µM; 330,000 tested, 0.33% active; in the data active = inhibition above about 35%
UPR XBP1 act – activators of adaptive XBP1 UPR arm, primary screen, cell-based, CHO-XBP1 luciferase reporter, luminescence, uHTS; IRE1-XBP1 UPR activation; percent of tunicamycin response, DMSO as zero; activation, % at 20 µM; 330,000 tested, 0.33% active;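 active = versus positive control, 20 µM dose yields 30% or more activation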;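 note: 100% = tunicamycin at 10 µg/mL and 0% = DMSO only wells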
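Material: CHO-XBP1 cells stably carrying IRE1-XBP1-driven luciferase reporter / Amount: 1000 cells per well / Compound: 20 µM, 1% DMSO / Times: 6 h treatment, 37 °C / Detection: luciferase luminescence / Measure: % activation of reporter signal versus tunicamycin and DMSO controls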
CRFBP-R2 block – antagonists of CRF-BP/CRF-R2 complex, primary screen, cell-based, HEK293, calcium dye fluorescence, uHTS; CRF-induced calcium fluorescence; inhibition, % at 11.8 µM; 350,000 tested, 0.59% active;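 active = inhibition of the ligand-induced calcium signal above about 50% at the single tested concentration, limit read from the data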
697 NFkB conf – PMA/ionomycin-induced NF-kB reporter inhibitors, 697 retest, confirmation, B-cell NF-kB inhibitor project, cell-based, luminescence, single concentration | shares compounds with 697 NFkB inh | 697 B-cell NF-kB luciferase, 16 h | inhibition, % at 4 µM | 2,000 tested, 35% active | AID 449746, 2010; in the data active = inhibition mostly above about 28%, no sharp cut-off; inactive = mostly below about 22%
Numbers without * were called inactive; i = inactive; nt = no result shown.

SMILES	Jurkat NFkB inh	UPR CHOP act	697 NFkB inh	UPR XBP1 act	CRFBP-R2 block	697 NFkB conf
C(=N\Nc1nc2ccccc2s1)/c1cccs1	-136.9	1.8	-327.2	2.5	-33.3	-303.8
Cc1ccc(CC(=O)OC(C)C(=O)NC2CCCCC2C)cc1C (centres undefined)	2.9	2.7	14.5	-1.2	1.6	nt
COC(=O)c1ccc(NC(=O)c2ccccc2C(=O)Nc2ccc(C(=O)OC)cc2)cc1	27.7	1.0	11.1	0.3	0.1	nt
CC(C)(CSc1ncccn1)NS(=O)(=O)c1ccccc1	3.3	-0.7	39.3*	-0.8	65.9*	5.7
CCCCCc1ccc(OCCOCCn2c[n+](C)c3ccccc32)c(CCCCC)c1	nt	nt	nt	nt	-20.6	nt
CC(C)c1nc2oc3c(NCC4CCCO4)ncnc3c2c2c1CCC2 (centres undefined)	6.8	4.6	42.1*	6.1	-40.1	24.5
CC1=CC2=NC(=O)CC(C)(C(=O)N(CC(=O)NC3CCCC3)c3ccccc3C)N2C=C1 (centres undefined)	0.8	-2.0	14.2	-2.3	-1.3	nt
Cc1oc(-c2cccc(Cl)c2)nc1CN(C)C1CCOC1 (centres undefined)	-8.0	-2.6	-12.2	-1.6	-7.9	nt
CCn1c(=N)c(C(=O)NC)cc2c(=O)n3cccc(C)c3nc21	nt	nt	nt	nt	5.3	nt
Cc1cc(NC(=O)C(C)SCC(=O)Nc2ccc(Br)cc2Br)no1 (centres undefined)	-7.7	-1.8	17.7	-1.9	-11.7	nt
O=C(CN1CCCCCC1)Nc1ccccc1OC(F)F	10.6	-1.0	5.6	-0.8	-15.1	nt
O=C(Nc1cccc2ccccc12)N(CCO)C1CCS(=O)(=O)C1 (centres undefined)	-0.5	1.4	-16.0	-11.4	24.4	nt
CC(C)Cn1cnc2c(SCCc3ccccc3)nc(N)nc21	nt	nt	nt	nt	2.7	nt
COc1ccc(C(=O)Nc2ccc(Cl)c(S(=O)(=O)N3CCOCC3)c2)cc1	17.1	0.4	-6.2	-3.5	-24.4	nt
CCCN=C1N(CC)C[C@@H]2[C@@H]3C(=O)N(C)C(=O)[C@@H]3[C@](C)(C(=O)OC)N12	nt	0.8	-20.2	0.6	1.0	nt
COCCN(C(=O)c1ccc2c(c1)C(=O)N(c1ccccc1Cl)C2=O)c1c(N)n(CC(C)C)c(=O)[nH]c1=O	nt	nt	nt	nt	3.5	nt
O=C(c1cccc(N2CCCC2=O)c1)N1CCN(c2ccc(F)cc2)CC1	1.9	2.3	13.1	-1.2	12.1	nt
CC(Oc1ccc(C(=O)c2ccc(F)cc2)cc1)C(=O)N1CCOCC1 (centres undefined)	7.6	-0.3	-21.8	1.6	0.3	nt
CNC(=O)/C(C#N)=C/c1cn(CC(=O)NCc2ccco2)c2ccccc12	-13.4	0.0	-3.3	-2.3	5.7	nt
CC(=O)c1ccc(N2CCN(c3ccnc4cc(Cl)ccc34)CC2)cc1	40.4	4.3	41.5*	-0.4	5.6	1.5
N#Cc1ccccc1COc1ccc(/C=C/C(=O)O)cc1	13.7	-6.9	38.5*	-4.7	-12.2	38.4*
COc1ccc(-c2oc(=O)c3cc(OC)c(OC)cc3c2/C=C/c2ccc(OC(C)=O)cc2)cc1	2.2	14.5	0.8	17.8	16.2	nt
O=c1cc(-c2ccccc2)[nH]c2ccc(F)cc12	nt	nt	nt	nt	-2.1	nt
CCCc1c(NC(=O)Nc2ccc(F)cc2)cnn1-c1ccccc1	-64.6	1.4	i	-3.0	-15.6	i
CC(=O)c1c(-c2ccccc2)c2cc(Cl)ccc2[nH]c1=O	-1.5	-0.9	36.2*	-0.7	-13.7	-6.1
SMILES	Jurkat NFkB inh	UPR CHOP act	697 NFkB inh	UPR XBP1 act	CRFBP-R2 block	697 NFkB conf
O=C(Nc1ccc(N2CCCC2)cc1)c1cccc(F)c1	-136.3	-0.8	-327.3	-1.5	1.9	-241.3
CCOc1ccc(-n2c(-c3ccc(Br)cc3)c[n+]3c2CCCCC3)cc1	29.9	-0.7	-1.2	-3.5	-15.2	nt
O=C1C(=O)c2ccccc2C(O)=C1c1ccccc1F	2.8	-1.4	11.1	0.9	-3.9	nt
COc1cccc(-c2nc(CS(=O)(=O)CC(=O)Nc3ccccc3Cl)c(C)o2)c1	4.4	-0.9	4.3	-6.0	-17.0	nt
CCCCCCCCCCCCCCCC[n+]1ccccc1	nt	nt	nt	nt	27.7	nt
O=C1C(c2ccnc3ccccc23)=C(O)c2ccccc21	1.5	-7.5	-338.5	-12.4	6.2	-298.4
CC(=O)c1cccc(NC(=O)c2cnn3ccccc23)c1	-84.2	6.6	-59.2	0.1	-5.7	nt
